Assay outcomes deposited in PubChem by several laboratories.
NR3A LBD binder: binders of NR3A ligand-binding domain, primary screen, biophysical, differential scanning fluorimetry, uHTS. NR3A LBD differential scanning fluorimetry, Tm shift; 0% = protein alone, 100% = glycine-bound protein. Tm shift relative to glycine control, % at 25 µM. actives 2.5% (n = 340,000);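 active means melting temperature shift of at least 10% of the positive control shift, at one fixed dose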
Beta apoptosis: inhibitors of cytokine-induced beta cell apoptosis, primary screen, luminescence; actives 0.8% (n = 300,000); protection from apoptosis, % (test concentration not listed); INS-1E cytokine-induced death, ATP luminescence, 48 h; percent of positive-control rescue, neutral wells zero;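 active means Every replicate reaches about 75%, or at least half do and their mean reaches it too, limit read from the data; inconclusive means At least half of replicates reach the limit but their mean does not; inactive means Under half of replicates reach the limit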;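 further: 0% = cytokine-treated negative control wells and 100% = positive control rescue; higher means more ATP so stronger rescue from cytokine killing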
PREPL inh: PREPL enzyme inhibitors, primary screen, biochemical, fluorescence polarization | Prolyl endopeptidase-like (Homo sapiens), Q4J6C6 | recombinant PREPL, fluorescence polarization activity-based probe | inhibition, % at 5.96 µM | actives 0.68% (n = 320,000) | AID 2751, 2010;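 further: 0% = enzyme with DMSO and 100% = wells lacking enzyme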
Target sequence (Q4J6C6 whole entry, looked up): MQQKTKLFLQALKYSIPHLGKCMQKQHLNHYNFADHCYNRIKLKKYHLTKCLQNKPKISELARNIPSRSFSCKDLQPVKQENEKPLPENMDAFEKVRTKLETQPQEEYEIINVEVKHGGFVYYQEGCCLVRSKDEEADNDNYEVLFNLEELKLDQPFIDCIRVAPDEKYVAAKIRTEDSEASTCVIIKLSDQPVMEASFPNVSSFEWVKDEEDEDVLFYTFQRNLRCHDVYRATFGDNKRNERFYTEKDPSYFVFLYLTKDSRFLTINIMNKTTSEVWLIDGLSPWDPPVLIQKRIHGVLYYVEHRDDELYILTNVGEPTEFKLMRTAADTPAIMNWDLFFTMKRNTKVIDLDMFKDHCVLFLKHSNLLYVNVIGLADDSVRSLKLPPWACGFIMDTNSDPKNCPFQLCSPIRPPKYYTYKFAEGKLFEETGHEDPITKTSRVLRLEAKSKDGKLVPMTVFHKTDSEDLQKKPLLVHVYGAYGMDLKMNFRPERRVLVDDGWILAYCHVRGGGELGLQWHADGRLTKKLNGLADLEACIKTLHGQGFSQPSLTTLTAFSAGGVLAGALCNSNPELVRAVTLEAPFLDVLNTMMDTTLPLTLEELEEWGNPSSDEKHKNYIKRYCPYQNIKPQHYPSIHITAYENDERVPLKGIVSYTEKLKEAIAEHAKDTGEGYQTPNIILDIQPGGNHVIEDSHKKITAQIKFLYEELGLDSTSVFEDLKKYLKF
CSC inhib: cancer stem cell viability inhibitors, primary screen, luminescence. actives 1.1% (n = 300,000). cancer stem cell-like cells viability. inhibition, % at 7.5 µM; in the data active means inhibition above about 75%; inconclusive means no clear call, values can overlap the other calls; tested in HMLE shEcad cells
CHOP inhibitor: inhibitors of CHOP promoter induction, primary screen, cell-based, unfolded protein response, luciferase reporter; AID 2732, 2010; actives 3.8% (n = 220,000); CHO-K1 CHOP-promoter luciferase, tunicamycin-induced, 15-18 h; inhibition, % at 10 µM;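 active means compounds that reduced the stress-induced luciferase reporter signal by more than about 70% of percent inhibition, limit read from the data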;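 further: 0% = tunicamycin plus vehicle and 100% = wells without tunicamycin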
T cruzi inh: inhibitors of intracellular T. cruzi growth, primary screen, luminescence, NIH3T3 host cells; T. cruzi beta-gal in NIH3T3, 90 h; actives 1.4% (n = 300,000); inhibition, % (test concentration not listed);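 active means mean inhibition across valid replicates above about 55%, limit read from the data; inconclusive means mean below that limit but half or more replicates reach it; inactive means mean below it, under half of replicates reach it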;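 further: signal also drops with host cell toxicity which is not excluded here; 0% = plate median of DMSO wells and 100% = zero luminescence signal; higher percent means less beta-gal luminescence so fewer parasites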
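Assay system: NIH/3T3 fibroblasts plus reporter T. cruzi. Amount: NIH/3T3 cells, 5,000 per well. Buffer or medium: DMEM, 2% fetal bovine serum. Doses: compound pinned at 50 nL/well, DMSO. Schedule: ≥90 h infection period, 3 h prior cell attachment. Signal: luminescent β-galactosidase signal after 60 min lysis. Read-out: parasite load inhibition, %.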
CHOP confirm: retest of CHOP induction inhibitors, confirmation, cell-based; shares compounds with CHOP inhibitor; CHO-CHOP promoter luciferase reporter, tunicamycin-induced, luminescence; inhibition, % at 10 µM; actives 45% (n = 2,100); AID 504437, 2011;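 active means mean of three repeat readings of reporter signal inhibition above a set limit, cut at about 70% in these data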;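 further: 0% = tunicamycin plus vehicle and 100% = wells lacking tunicamycin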
PREPL inh cf: human PREPL enzyme inhibitors, confirmation, biochemical, fluorescence polarization; actives 67% (n = 2,000); recombinant PREPL, fluorescence polarization activity probe; shares compounds with PREPL inh; inhibition, % at 5.96 µM;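 further: 0% = protein with DMSO and 100% = wells lacking protein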
Active calls of the source: *; ? = inconclusive; . = no result given. In the library only some 6.7% were active in any assay of this set; here they are far more common. Unless noted, no stated cut-off is given here; in the data, active means inhibition above about 43%; inactive means the rest.

SMILES	NR3A LBD binder	Beta apoptosis	PREPL inh	CSC inhib	CHOP inhibitor	T cruzi inh	CHOP confirm	others
COc1cc(/C=C/C(=O)OCC(=O)NNC(=O)c2cc(Cl)ccc2OC)ccc1O	-4	2	-3	4	.	.	.
Cc1ccc2nc(-c3cc(-c4ccccc4)no3)cn2c1	5	-3	-4	-12	105*	.	74*
Cn1nc(CC(=O)NCc2ccc(C(F)(F)F)cc2)c2ccccc2c1=O	-4	34	3	-3	51	0	.
CCN(CCNC(=O)C1CCN(S(C)(=O)=O)CC1)c1ccccc1	-1	-2	13	3	0	-8	.
CC1=Nc2nc(N3CCCCC3)c(C#N)c3c4c(nc(c23)N1)N(c1ccc(C(C)C)cc1)C(=O)C4	0	.	99*	-3	108*	12	83*	PREPL inh cf=72*
COc1oc(-c2ccc(Cl)cc2)nc1C(F)(F)F	1	-3	-3	-6	103*	-32	71*
Cc1[nH]n(-c2ccccc2)c(=O)c1C=Nc1ccc(S(=O)(=O)Nc2nccs2)cc1	-3	-1	-2	-12	4	2	.
Cc1[nH]c2ccccc2c1C(=O)CSc1nc2ccccc2c(=O)n1CCCN1CCOCC1	-4	-4	-73	8	-3	32	.
Cc1cc(Oc2cc(N)cc([N+](=O)[O-])c2)ccc1Cl	-4	5	28	12	102*	14	4
COc1cc(NS(=O)(=O)c2ccc(NC(=S)NC(=O)c3sc4ccccc4c3Cl)cc2)ncn1	-3	-1	0	9	100*	.	41
Nc1nc(Sc2c([N+](=O)[O-])cc(C(F)(F)F)cc2[N+](=O)[O-])n[nH]1	1	1	-4	-4	5	10	.
COc1ccc(C(=O)N2CCN(S(=O)(=O)c3ccc(Br)cc3)CC2)cc1	0	-5	3	.	.	.	.
Fc1ccc(-n2nnnc2-c2cnc(-c3cccs3)nc2C(F)(F)F)cc1	-5	26	7	22	105*	9	121*
O=C(Nc1ccccc1Cl)c1ccc(C(=O)Nc2ccccc2Cl)cc1	1	.	.	.	.	.	.
N#CC1(NC(=O)CSc2nnc(-c3ccccc3F)o2)CCCCC1	0	1	4	.	.	-1	.
Cc1nc2ccc(NC(=O)c3cc([N+](=O)[O-])cc([N+](=O)[O-])c3Cl)cc2s1	18*	0	16	54	107*	.	6
COc1cc(CCC(=O)NCc2ccc(F)cc2)cc(OC)c1OC	2	11	7	-1	.	5	.
CCC(C(=O)NNC(=O)c1cnccn1)c1ccccc1 (centres undefined)	-5	4	17	.	20	9	.
CSCCC(NS(=O)(=O)c1ccc(Cl)cc1)C(=O)OCc1cccc(Cl)c1 (centres undefined)	-10	.	-4	14	106*	-19	68
COc1cc(C(=O)N2CCN(C(=O)c3cc(-c4ccccc4)n[nH]3)CC2)cc(OC)c1OC	-2	.	22	9	.	-14	.
Nc1c(C(=O)N/N=C/c2ccc(F)cc2)oc2nc(-c3ccccc3)cc(-c3ccco3)c12	2	-1	2	-27	101*	0	-2
COc1cccc(N2CCN(c3ncnc4c3[nH]c3ccccc34)CC2C)c1 (centres undefined)	.	58	46*	8	109*	?	117*	PREPL inh cf=46*
